From ChEMBL document CHEMBL1121371, “Antihypertensive 5,6-diarylpyridazin-3-ones” (1980)
Several values for one entry are separate records, joined by “and”; a condition that tells them apart may be missing. Equal entries are not always repeated.

Tests used:
Rattus norvegicus [1] = assay: Antihypertensive activity in spontaneously hypertensive rats was measured as average blood pressure at 100 mg/kg, p.o. after 24 hours of postdose-1.; format: functional; details: route oral
Method in brief: (§1)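 Spontaneously hypertensive rats aged 12 to 16 weeks, in groups of five with systolic pressure of 170 mmHg or more. Oral dosing as a solution or suspension in 0.25% methylcellulose, 5 mL/kg, with a vehicle control group. Tail-cuff systolic pressure was read predose and 4 and 24 h after each of two doses. Values were compared with predose by Student's t test.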

Rattus norvegicus [2] = assay: Antihypertensive activity in spontaneously hypertensive rats was measured as average blood pressure at 100 mg/kg, po after 24 hours of postdose-2; format: functional; method in brief: as §1
Rattus norvegicus [3] = assay: Antihypertensive activity in spontaneously hypertensive rats was measured as average blood pressure at 100 mg/kg, p.o. after 4 hours of postdose-1; format: functional; details: route oral; method in brief: as §1
Rattus norvegicus [4] = assay: Antihypertensive activity in spontaneously hypertensive rats was measured as average blood pressure at 100 mg/kg, p.o. after 4 hours of postdose-2; format: functional; details: route oral; method in brief: as §1
Rattus norvegicus [5] = assay: Antihypertensive activity in spontaneously hypertensive rats was measured as average blood pressure at 100 mg/kg, p.o. before predose; format: functional; details: route oral; method in brief: as §1
Rattus norvegicus [6] = assay: Antihypertensive activity in spontaneously hypertensive rats was measured as average blood pressure at 10 mg/kg, p.o. before predose; format: functional; details: route oral; method in brief: as §1
Rattus norvegicus [7] = assay: Antihypertensive activity in spontaneously hypertensive rats was measured as average blood pressure at 10 mg/kg, p.o. after 24 hours of postdose-1; format: functional; details: route oral; method in brief: as §1
Rattus norvegicus [8] = assay: Antihypertensive activity in spontaneously hypertensive rats was measured as average blood pressure at 10 mg/kg, p.o. after 24 hours of postdose-2; format: functional; details: route oral; method in brief: as §1
Rattus norvegicus [9] = assay: Antihypertensive activity in spontaneously hypertensive rats was measured as average blood pressure at 10 mg/kg, p.o. after 4 hours of postdose-1.; format: functional; details: route oral; method in brief: as §1
Rattus norvegicus [10] = assay: Antihypertensive activity in spontaneously hypertensive rats was measured as average blood pressure at 10 mg/kg, p.o. after 4 hours of postdose-2; format: functional; details: route oral; method in brief: as §1
Rattus norvegicus [11] = assay: Antihypertensive activity in spontaneously hypertensive rats was measured as average blood pressure at 30 mg/kg, p.o. after 24 hours of postdose-1; format: functional; details: route oral; method in brief: as §1
Rattus norvegicus [12] = assay: Antihypertensive activity in spontaneously hypertensive rats was measured as average blood pressure at 30 mg/kg, p.o. after 24 hours of postdose-2; format: functional; details: route oral; method in brief: as §1
Rattus norvegicus [13] = assay: Antihypertensive activity in spontaneously hypertensive rats was measured as average blood pressure at 30 mg/kg, po after 4 hours of postdose-1.; format: functional; method in brief: as §1
Rattus norvegicus [14] = assay: Antihypertensive activity in spontaneously hypertensive rats was measured as average blood pressure at 30 mg/kg, p.o. after 4 hours of postdose-2; format: functional; details: route oral; method in brief: as §1
Rattus norvegicus [15] = assay: Antihypertensive activity in spontaneously hypertensive rats was measured as average blood pressure at 30 mg/kg, p.o. before predose; format: functional; details: route oral; method in brief: as §1
Rattus norvegicus [16] = assay: Antihypertensive activity in spontaneously hypertensive rats was measured as average blood pressure at 100 mg/kg, p.o. after 4 hours of postdose-1.; format: functional; details: route oral; method in brief: as §1
Rattus norvegicus [17] = assay: Antihypertensive activity in spontaneously hypertensive rats was measured as increase in heart rate at 100 mg/kg peroral dose; (+)=increased heart rate; format: functional, organism-based; design: dose 100 mg/kg
Rattus norvegicus [18] = assay: Antihypertensive activity in spontaneously hypertensive rats was measured as increase in heart rate at 100 mg/kg peroral dose; (+)=Increased heart rate; format: functional, organism-based; design: dose 100 mg/kg
Rattus norvegicus [19] = assay: Antihypertensive activity in spontaneously hypertensive rats was measured as average blood pressure at 50 mg/kg, p.o. before predose; format: functional; details: route oral; method in brief: as §1
Rattus norvegicus [20] = assay: Antihypertensive activity in spontaneously hypertensive rats was measured as average blood pressure at 50 mg/kg, p.o. after 4 hours of postdose-1; format: functional; details: route oral; method in brief: as §1
Rattus norvegicus [21] = assay: Antihypertensive activity in spontaneously hypertensive rats was measured as average blood pressure at 50 mg/kg, p.o. after 4 hours of postdose-2; format: functional; details: route oral; method in brief: as §1
Rattus norvegicus [22] = assay: Antihypertensive activity in spontaneously hypertensive rats was measured as average blood pressure at 25 mg/kg, p.o. after 24 hours of postdose-1; format: functional; details: route oral; method in brief: as §1
Rattus norvegicus [23] = assay: Antihypertensive activity in spontaneously hypertensive rats was measured as average blood pressure at 25 mg/kg, p.o. after 24 hours of postdose-2; format: functional; details: route oral; method in brief: as §1
Rattus norvegicus [24] = assay: Antihypertensive activity in spontaneously hypertensive rats was measured as average blood pressure at 25 mg/kg, po after 4 hours of postdose-1; format: functional; method in brief: as §1
Rattus norvegicus [25] = assay: Antihypertensive activity in spontaneously hypertensive rats was measured as average blood pressure at 25 mg/kg, p.o. after 4 hours of postdose-2; format: functional; details: route oral; method in brief: as §1
Rattus norvegicus [26] = assay: Antihypertensive activity in spontaneously hypertensive rats was measured as average blood pressure at 25 mg/kg, p.o. before predose; format: functional; details: route oral; method in brief: as §1
Rattus norvegicus [27] = assay: Antihypertensive activity in spontaneously hypertensive rats was measured as average blood pressure at 50 mg/kg, p.o. after 24 hours of postdose-1; format: functional; details: route oral; method in brief: as §1
Rattus norvegicus [28] = assay: Antihypertensive activity in spontaneously hypertensive rats was measured as average blood pressure at 50 mg/kg, p.o. after 24 hours of postdose-2; format: functional; details: route oral; method in brief: as §1

Structure (SMILES) | BP (Rattus norvegicus [1]) | BP (Rattus norvegicus [2]) | BP (Rattus norvegicus [3]) | BP (Rattus norvegicus [4]) | BP (Rattus norvegicus [5]) | BP (Rattus norvegicus [16]) | further results
C[C@](N)(Cc1ccc(O)c(O)c1)C(=O)O [METHYLDOPA] | 174 mmHg | 166 mmHg | 161 mmHg | 155 mmHg | 178 mmHg |  | 
CC(=O)c1c(-c2ccc(Cl)cc2)c(-c2ccc(Cl)cc2)nn(CCN=C(C)C)c1=O | 158 mmHg | 164 mmHg |  | 134 mmHg | 209 mmHg | 203 mmHg | BP (Rattus norvegicus [6]): 210 mmHg; BP (Rattus norvegicus [7]): 208 mmHg; BP (Rattus norvegicus [8]): 209 mmHg; BP (Rattus norvegicus [9]): 214 mmHg; BP (Rattus norvegicus [10]): 205 mmHg; BP (Rattus norvegicus [11]): 196 mmHg; BP (Rattus norvegicus [12]): 198 mmHg; BP (Rattus norvegicus [13]): 201 mmHg; BP (Rattus norvegicus [14]): 190 mmHg; BP (Rattus norvegicus [15]): 211 mmHg
CC(=O)c1c(-c2ccc(Cl)cc2)c(-c2ccc(Cl)cc2)nn(CCN(C)C)c1=O [listing 1 of 2 here] |  |  |  |  |  |  | Heart rate (Rattus norvegicus [17]): increased heart rate
CC(C)NCCn1nc(-c2ccc(Cl)cc2)c(-c2ccc(Cl)cc2)c(C#N)c1=O.Cl | 206 mmHg | 173 mmHg |  | 209 mmHg | 220 mmHg | 218 mmHg | 
CC(=O)c1c(-c2ccc(F)cc2)c(-c2ccc(F)cc2)nn(CCO)c1=O | 160 mmHg | 180 mmHg | 138 mmHg | 166 mmHg | 186 mmHg |  | 
CN(C)c1ccc(-c2c(-c3ccc(Cl)cc3)c(-c3ccc(Cl)cc3)nn(CCO)c2=O)cc1.Cl | 199 mmHg | 208 mmHg | 184 mmHg | 188 mmHg | 223 mmHg |  | Heart rate (Rattus norvegicus [18]): Increased heart rate
CC(=O)c1c(-c2ccc(Cl)cc2)c(-c2ccc(Cl)cc2)nn(CCN(C)C)c1=O [listing 2 of 2 here] | 179 mmHg | 144 mmHg |  | 155 mmHg | 201 mmHg | 182 mmHg | BP (Rattus norvegicus [11]): 164 mmHg; BP (Rattus norvegicus [12]): 193 mmHg; BP (Rattus norvegicus [13]): 182 mmHg; BP (Rattus norvegicus [14]): 167 mmHg; BP (Rattus norvegicus [15]): 199 mmHg
CC(=O)NCCn1nc(-c2ccc(Cl)cc2)c(-c2ccc(Cl)cc2)c(C(C)=O)c1=O | 146 mmHg | 145 mmHg | 149 mmHg | 136 mmHg | 220 mmHg |  | 
N#Cc1c(-c2ccc(Cl)cc2)c(-c2ccc(Cl)cc2)nn(CCO)c1=O | 158 mmHg | 152 mmHg | 157 mmHg | 145 mmHg | 200 mmHg |  | BP (Rattus norvegicus [6]): 194 mmHg; BP (Rattus norvegicus [19]): 200 mmHg; BP (Rattus norvegicus [20]): 165 mmHg; BP (Rattus norvegicus [21]): 156 mmHg; BP (Rattus norvegicus [7]): 184 mmHg; BP (Rattus norvegicus [8]): 180 mmHg; BP (Rattus norvegicus [9]): 181 mmHg; BP (Rattus norvegicus [10]): 178 mmHg; BP (Rattus norvegicus [22]): 178 mmHg; BP (Rattus norvegicus [23]): 180 mmHg; BP (Rattus norvegicus [24]): 168 mmHg; BP (Rattus norvegicus [25]): 157 mmHg; BP (Rattus norvegicus [26]): 208 mmHg; BP (Rattus norvegicus [27]): 171 mmHg; BP (Rattus norvegicus [28]): 168 mmHg
CC(=O)c1c(-c2ccc(Cl)cc2)c(-c2ccc(Cl)cc2)nn(CCN(C)C)c1=O.Cl | 170 mmHg | 184 mmHg |  | 160 mmHg | 205 mmHg | 200 mmHg | 
N=C(N)NCCN1CCCCCCC1 [GUANETHIDINE] |  |  |  |  |  |  | BP (Rattus norvegicus [19]): 187 mmHg; BP (Rattus norvegicus [20]): 154 mmHg; BP (Rattus norvegicus [21]): 138 mmHg; BP (Rattus norvegicus [22]): 181 mmHg; BP (Rattus norvegicus [23]): 183 mmHg; BP (Rattus norvegicus [24]): 163 mmHg; BP (Rattus norvegicus [25]): 163 mmHg; BP (Rattus norvegicus [26]): 194 mmHg; BP (Rattus norvegicus [27]): 166 mmHg; BP (Rattus norvegicus [28]): 146 mmHg
CC(=O)c1c(-c2ccc(Cl)cc2)c(-c2ccc(Cl)cc2)nn(CCNC(C)C)c1=O | 181 mmHg | 176 mmHg |  | 143 mmHg | 216 mmHg | 211 mmHg | 
COCCn1nc(-c2ccc(Cl)cc2)c(-c2ccc(Cl)cc2)c(C(C)=O)c1=O | 148 mmHg | 158 mmHg | 142 mmHg | 144 mmHg | 186 mmHg |  | 
CCOC(=O)N1CCN(CCn2nc(-c3ccc(Cl)cc3)c(-c3ccc(Cl)cc3)c(C(C)=O)c2=O)CC1 | 182 mmHg | 183 mmHg |  | 151 mmHg | 200 mmHg | 186 mmHg | 
CC(=O)c1c(-c2ccc(Cl)cc2)c(-c2ccc(Cl)cc2)nn(CCN2CCOCC2)c1=O |  |  | 140 mmHg |  |  | 230 mmHg | BP (Rattus norvegicus [1]; 100 mg/kg): 201 mmHg and 161 mmHg; BP (Rattus norvegicus [2]; 100 mg/kg): 222 mmHg and 177 mmHg; BP (Rattus norvegicus [4]; 100 mg/kg): 199 mmHg and 146 mmHg; BP (Rattus norvegicus [5]; 100 mg/kg): 239 mmHg and 201 mmHg
CC(=O)c1c(-c2ccc(Cl)cc2)c(-c2ccc(Cl)cc2)nn(CCN2CCCCC2)c1=O | 163 mmHg | 176 mmHg |  | 165 mmHg | 192 mmHg | 180 mmHg | 
CCOC(=O)CCCn1nc(-c2ccc(Cl)cc2)c(-c2ccc(Cl)cc2)c(C(C)=O)c1=O | 174 mmHg | 181 mmHg |  | 188 mmHg | 196 mmHg | 192 mmHg | 
CC(=O)c1c(-c2ccc(Cl)cc2)c(-c2ccc(Cl)cc2)nn(C(C)CO)c1=O (stereo not drawn) | 174 mmHg | 201 mmHg | 186 mmHg | 191 mmHg | 212 mmHg |  | 
N#Cc1c(-c2ccc(Cl)cc2)c(-c2ccc(Cl)cc2)nn(CCCC(=O)O)c1=O | 204 mmHg | 180 mmHg |  | 175 mmHg | 215 mmHg | 202 mmHg | 
